# Tested on: HEK-293T
# Assay: Multiplex assay against HEK293T
# Format: toxicity, cell-based
# Settings: human
# In short: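 On a CQ1 microscope at 37°C and 5% CO2, live cells were imaged after compound addition. They had been stained at seeding with Hoechst33342, BioTracker Green Microtubule Cytoskeleton Dye, MitoTracker Red and Annexin V Alexa Fluor 680. CellPathfinder machine-learning gating assigned cells to Hoechst high-intensity objects or normal cells, normal cells to healthy, pyknosed or fragmented nuclei, and pyknosed cells to mitotic or apoptotic. Tubulin, mitochondrial-mass and membrane-permeability phenotypes are per cents of healthy-nucleus cells.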
# [1] = 12 h, 1 µM, compound concentration 1 uM, replicate 1
# [2] = 12 h, 1 µM, compound concentration 1 uM, replicate 2
# [3] = 12 h, 10 µM, compound concentration 10 uM, replicate 1
# [4] = 12 h, 10 µM, compound concentration 10 uM, replicate 2
# [5] = 24 h, 1 µM, compound concentration 1 uM, replicate 1
# [6] = 24 h, 1 µM, compound concentration 1 uM, replicate 2
# [7] = 24 h, 10 µM, compound concentration 10 uM, replicate 1
# [8] = 24 h, 10 µM, compound concentration 10 uM, replicate 2
# [9] = 48 h, 1 µM, compound concentration 1 uM, replicate 1
# [10] = 48 h, 1 µM, compound concentration 1 uM, replicate 2
# [11] = 48 h, 10 µM, compound concentration 10 uM, replicate 1
# [12] = 48 h, 10 µM, compound concentration 10 uM, replicate 2
compound,measurement,setting,value
O=C(O)CCC/C=C\CC1C(O)CC(O)C1/C=C/C(O)COc1cccc(Cl)c1 (stereo not given) [CLOPROSTENOL],Population Apoptotic (%),[1],31%
same,Population Fragmented Nuclei (%),[1],7%
same,Population Healthy Nuclei (%),[1],81%
same,Population Hoechst High Intensity Objects (%),[1],9%
same,Population Membrane Permeable-Phenotype (%),[1],0%
same,Population Mitochondria Different-Phenotype (%),[1],44%
same,Population Mitotic Cells (%),[1],68%
same,Population Normal (%),[1],90%
same,Population Pyknosed Nuclei (%),[1],10%
same,Population Tubulin-Different-Phenotype (%),[1],35%
same,Total Cell Count,[1],458
same,Population Apoptotic (%),[2],40%
same,Population Fragmented Nuclei (%),[2],6%
same,Population Healthy Nuclei (%),[2],80%
same,Population Hoechst High Intensity Objects (%),[2],7%
same,Population Mitochondria Different-Phenotype (%),[2],56%
same,Population Mitotic Cells (%),[2],59%
same,Population Normal (%),[2],92%
same,Population Pyknosed Nuclei (%),[2],13%
same,Population Tubulin-Different-Phenotype (%),[2],23%
same,Total Cell Count,[2],341
same,Population Apoptotic (%),[3],45%
same,Population Fragmented Nuclei (%),[3],7%
same,Population Healthy Nuclei (%),[3],77%
same,Population Hoechst High Intensity Objects (%),[3],6%
same,Population Membrane Permeable-Phenotype (%),[3],0%
same,Population Mitochondria Different-Phenotype (%),[3],63%
same,Population Mitotic Cells (%),[3],54%
same,Population Normal (%),[3],93%
same,Population Pyknosed Nuclei (%),[3],14%
same,Population Tubulin-Different-Phenotype (%),[3],41%
same,Total Cell Count,[3],395
same,Population Apoptotic (%),[4],51%
same,Population Fragmented Nuclei (%),[4],8%
same,Population Hoechst High Intensity Objects (%),[4],13%
same,Population Mitochondria Different-Phenotype (%),[4],68%
same,Population Mitotic Cells (%),[4],48%
same,Population Normal (%),[4],86%
same,Population Tubulin-Different-Phenotype (%),[4],37%
same,Total Cell Count,[4],357
same,Population Apoptotic (%),[5],22%
same,Population Fragmented Nuclei (%),[5],11%
same,Population Healthy Nuclei (%),[5],76%
same,Population Hoechst High Intensity Objects (%),[5],7%
same,Population Membrane Permeable-Phenotype (%),[5],1%
same,Population Mitochondria Different-Phenotype (%),[5],25%
same,Population Mitotic Cells (%),[5],77%
same,Population Normal (%),[5],92%
same,Population Pyknosed Nuclei (%),[5],11%
same,Population Tubulin-Different-Phenotype (%),[5],28%
same,Total Cell Count,[5],612
same,Population Apoptotic (%),[6],34%
same,Population Fragmented Nuclei (%),[6],7%
same,Population Healthy Nuclei (%),[6],83%
same,Population Hoechst High Intensity Objects (%),[6],5%
same,Population Membrane Permeable-Phenotype (%),[6],0%
same,Population Mitochondria Different-Phenotype (%),[6],37%
same,Population Mitotic Cells (%),[6],65%
same,Population Normal (%),[6],94%
same,Population Pyknosed Nuclei (%),[6],9%
same,Population Tubulin-Different-Phenotype (%),[6],16%
same,Total Cell Count,[6],477
same,Population Apoptotic (%),[7],46%
same,Population Fragmented Nuclei (%),[7],10%
same,Population Healthy Nuclei (%),[7],78%
same,Population Hoechst High Intensity Objects (%),[7],7%
same,Population Membrane Permeable-Phenotype (%),[7],0%
same,Population Mitochondria Different-Phenotype (%),[7],46%
same,Population Mitotic Cells (%),[7],54%
same,Population Normal (%),[7],92%
same,Population Pyknosed Nuclei (%),[7],10%
same,Population Tubulin-Different-Phenotype (%),[7],35%
same,Total Cell Count,[7],490
same,Population Fragmented Nuclei (%),[8],12%
same,Population Hoechst High Intensity Objects (%),[8],11%
same,Population Mitochondria Different-Phenotype (%),[8],55%
same,Population Mitotic Cells (%),[8],53%
same,Population Normal (%),[8],88%
same,Population Pyknosed Nuclei (%),[8],9%
same,Population Tubulin-Different-Phenotype (%),[8],31%
same,Total Cell Count,[8],483
same,Population Apoptotic (%),[9],20%
same,Population Fragmented Nuclei (%),[9],15%
same,Population Healthy Nuclei (%),[9],77%
same,Population Hoechst High Intensity Objects (%),[9],4%
same,Population Membrane Permeable-Phenotype (%),[9],1%
same,Population Mitochondria Different-Phenotype (%),[9],15%
same,Population Mitotic Cells (%),[9],79%
same,Population Normal (%),[9],95%
same,Population Pyknosed Nuclei (%),[9],6%
same,Population Tubulin-Different-Phenotype (%),[9],15%
same,Total Cell Count,[9],956
same,Population Apoptotic (%),[10],28%
same,Population Fragmented Nuclei (%),[10],13%
same,Population Healthy Nuclei (%),[10],81%
same,Population Hoechst High Intensity Objects (%),[10],5%
same,Population Mitochondria Different-Phenotype (%),[10],20%
same,Population Mitotic Cells (%),[10],71%
same,Population Normal (%),[10],94%
same,Population Pyknosed Nuclei (%),[10],5%
same,Population Tubulin-Different-Phenotype (%),[10],11%
same,Total Cell Count,[10],703
same,Population Apoptotic (%),[11],33%
same,Population Fragmented Nuclei (%),[11],16%
same,Population Healthy Nuclei (%),[11],76%
same,Population Hoechst High Intensity Objects (%),[11],7%
same,Population Membrane Permeable-Phenotype (%),[11],0%
same,Population Mitochondria Different-Phenotype (%),[11],32%
same,Population Mitotic Cells (%),[11],66%
same,Population Normal (%),[11],92%
same,Population Pyknosed Nuclei (%),[11],6%
same,Population Tubulin-Different-Phenotype (%),[11],18%
same,Total Cell Count,[11],659
same,Population Apoptotic (%),[12],25%
same,Population Fragmented Nuclei (%),[12],18%
same,Population Healthy Nuclei (%),[12],75%
same,Population Hoechst High Intensity Objects (%),[12],6%
same,Population Membrane Permeable-Phenotype (%),[12],1%
same,Population Mitochondria Different-Phenotype (%),[12],25%
same,Population Mitotic Cells (%),[12],74%
same,Population Normal (%),[12],93%
same,Population Pyknosed Nuclei (%),[12],5%
same,Total Cell Count,[12],731
CN1C[C@H](C(=O)N[C@]2(C)O[C@@]3(O)[C@@H]4CCCN4C(=O)[C@H](Cc4ccccc4)N3C2=O)C[C@@H]2c3cccc4[nH]cc(c34)C[C@H]21.CS(=O)(=O)O [DIHYDROERGOTAMINE MESYLATE],Population Apoptotic (%),[1],38%
same,Population Fragmented Nuclei (%),[1],6%
same,Population Healthy Nuclei (%),[1],84%
same,Population Hoechst High Intensity Objects (%),[1],5%
same,Population Membrane Permeable-Phenotype (%),[1],0%
same,Population Mitochondria Different-Phenotype (%),[1],41%
same,Population Mitotic Cells (%),[1],61%
same,Population Normal (%),[1],94%
same,Population Pyknosed Nuclei (%),[1],8%
same,Population Tubulin-Different-Phenotype (%),[1],26%
same,Total Cell Count,[1],418
same,Population Apoptotic (%),[2],46%
same,Population Fragmented Nuclei (%),[2],3%
same,Population Healthy Nuclei (%),[2],81%
same,Population Mitochondria Different-Phenotype (%),[2],65%
same,Population Mitotic Cells (%),[2],53%
same,Population Pyknosed Nuclei (%),[2],14%
same,Population Tubulin-Different-Phenotype (%),[2],17%
same,Total Cell Count,[2],285
same,Population Apoptotic (%),[3],31%
same,Population Fragmented Nuclei (%),[3],7%
same,Population Healthy Nuclei (%),[3],76%
same,Population Hoechst High Intensity Objects (%),[3],9%
same,Population Membrane Permeable-Phenotype (%),[3],0%
same,Population Mitochondria Different-Phenotype (%),[3],48%
same,Population Mitotic Cells (%),[3],68%
same,Population Normal (%),[3],90%
same,Population Pyknosed Nuclei (%),[3],15%
same,Population Tubulin-Different-Phenotype (%),[3],29%
same,Total Cell Count,[3],403
same,Population Apoptotic (%),[4],53%
same,Population Fragmented Nuclei (%),[4],5%
same,Population Healthy Nuclei (%),[4],80%
same,Population Hoechst High Intensity Objects (%),[4],11%
same,Population Mitochondria Different-Phenotype (%),[4],61%
same,Population Mitotic Cells (%),[4],46%
same,Population Normal (%),[4],88%
same,Population Pyknosed Nuclei (%),[4],13%
same,Population Tubulin-Different-Phenotype (%),[4],23%
same,Total Cell Count,[4],435
same,Population Apoptotic (%),[5],28%
same,Population Fragmented Nuclei (%),[5],9%
same,Population Healthy Nuclei (%),[5],80%
same,Population Hoechst High Intensity Objects (%),[5],4%
same,Population Membrane Permeable-Phenotype (%),[5],0%
same,Population Mitochondria Different-Phenotype (%),[5],28%
same,Population Mitotic Cells (%),[5],71%
same,Population Normal (%),[5],95%
same,Population Pyknosed Nuclei (%),[5],9%
same,Population Tubulin-Different-Phenotype (%),[5],20%
same,Total Cell Count,[5],621
same,Population Apoptotic (%),[6],51%
same,Population Fragmented Nuclei (%),[6],7%
same,Population Healthy Nuclei (%),[6],84%
same,Population Hoechst High Intensity Objects (%),[6],3%
same,Population Mitochondria Different-Phenotype (%),[6],41%
same,Population Mitotic Cells (%),[6],48%
same,Population Normal (%),[6],96%
same,Population Pyknosed Nuclei (%),[6],8%
same,Population Tubulin-Different-Phenotype (%),[6],12%
same,Total Cell Count,[6],341
same,Population Apoptotic (%),[7],27%
same,Population Fragmented Nuclei (%),[7],10%
same,Population Healthy Nuclei (%),[7],76%
same,Population Hoechst High Intensity Objects (%),[7],5%
same,Population Membrane Permeable-Phenotype (%),[7],0%
same,Population Mitochondria Different-Phenotype (%),[7],33%
same,Population Mitotic Cells (%),[7],72%
same,Population Normal (%),[7],94%
same,Population Pyknosed Nuclei (%),[7],13%
same,Population Tubulin-Different-Phenotype (%),[7],26%
same,Total Cell Count,[7],480
same,Population Apoptotic (%),[8],32%
same,Population Fragmented Nuclei (%),[8],9%
same,Population Healthy Nuclei (%),[8],84%
same,Population Hoechst High Intensity Objects (%),[8],6%
same,Population Mitochondria Different-Phenotype (%),[8],39%
same,Population Mitotic Cells (%),[8],67%
same,Population Normal (%),[8],93%
same,Population Pyknosed Nuclei (%),[8],6%
same,Population Tubulin-Different-Phenotype (%),[8],16%
same,Total Cell Count,[8],567
same,Population Apoptotic (%),[9],29%
same,Population Fragmented Nuclei (%),[9],14%
same,Population Healthy Nuclei (%),[9],78%
same,Population Hoechst High Intensity Objects (%),[9],2%
same,Population Membrane Permeable-Phenotype (%),[9],1%
same,Population Mitochondria Different-Phenotype (%),[9],17%
same,Population Mitotic Cells (%),[9],70%
same,Population Normal (%),[9],97%
same,Population Pyknosed Nuclei (%),[9],6%
same,Population Tubulin-Different-Phenotype (%),[9],11%
same,Total Cell Count,[9],1011
same,Population Apoptotic (%),[10],28%
same,Population Fragmented Nuclei (%),[10],12%
same,Population Healthy Nuclei (%),[10],82%
same,Population Membrane Permeable-Phenotype (%),[10],0%
same,Population Mitochondria Different-Phenotype (%),[10],23%
same,Population Mitotic Cells (%),[10],71%
same,Population Pyknosed Nuclei (%),[10],5%
same,Population Tubulin-Different-Phenotype (%),[10],9%
same,Total Cell Count,[10],524
same,Population Apoptotic (%),[11],22%
same,Population Fragmented Nuclei (%),[11],15%
same,Population Healthy Nuclei (%),[11],76%
same,Population Hoechst High Intensity Objects (%),[11],2%
same,Population Membrane Permeable-Phenotype (%),[11],0%
same,Population Mitochondria Different-Phenotype (%),[11],20%
same,Population Mitotic Cells (%),[11],77%
same,Population Normal (%),[11],97%
same,Population Pyknosed Nuclei (%),[11],7%
same,Population Tubulin-Different-Phenotype (%),[11],12%
same,Total Cell Count,[11],778
same,Population Apoptotic (%),[12],31%
same,Population Healthy Nuclei (%),[12],77%
same,Population Hoechst High Intensity Objects (%),[12],1%
same,Population Mitochondria Different-Phenotype (%),[12],21%
same,Population Mitotic Cells (%),[12],68%
same,Population Normal (%),[12],98%
same,Population Pyknosed Nuclei (%),[12],6%
same,Population Tubulin-Different-Phenotype (%),[12],11%
same,Total Cell Count,[12],793
